# Hits are enriched below; roughly 3.5% of the tested compounds scored in any of these assays.
# RGS4 block: inhibitors of human RGS4. HEK293 M3R/RGS4 inducible, Fluo-4 calcium flux; active compounds read high; triggered by carbachol at its EC20. P49798. 310,000 compounds, 0.45% hits. B-score at 10 µM;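 active = B-score, a plate-corrected calcium signal, over three deviations above library mean, with baseline fluorescence within five deviations of library mean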;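 note: RGS4 expression induced by doxycycline in cells with stable M3 receptor; B-score is computed from the integrated fluorescence ratio over baseline after carbachol; higher B-score means a larger calcium signal and so more RGS4 inhibition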
# Target sequence (P49798 whole entry, looked up): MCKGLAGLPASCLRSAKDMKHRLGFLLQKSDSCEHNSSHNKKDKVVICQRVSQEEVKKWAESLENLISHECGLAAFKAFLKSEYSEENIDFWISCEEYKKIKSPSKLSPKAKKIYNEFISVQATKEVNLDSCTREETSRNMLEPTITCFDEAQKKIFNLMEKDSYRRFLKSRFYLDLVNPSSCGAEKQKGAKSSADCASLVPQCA
# MrgX1 ag: activates human MrgX1 receptor signaling; B-score at 10 µM; 310,000 compounds, 0.44% hits; Q96LB2; MrgX1-HEK293 cells, Fluo-4 calcium fluorescence, agonist mode; active compounds read high;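 active = calcium response B-score plate-corrected fluorescence ratio at least 3 library SD, with starting fluorescence B-score inside 5 SD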
#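 Assay system: stable human MrgX1 HEK293 cell line. Quantity: 15,000 cells per well. Schedule: cells plated overnight, dye loaded 0.5 h 37 °C, 0.5 h room temperature. Detection: Fluo-4 NW calcium-flux fluorescence, kinetic read. Read-out basis: peak-minus-minimum fluorescence over baseline, converted to B scores. Control set: positive and negative control wells on each plate.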
# RGS4 pot: RGS4 potentiation or activation | HEK293 M3R/inducible RGS4, carbachol calcium flux Fluo4; active compounds read low | B-score at 10 µM | 310,000 compounds, 0.92% hits;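 active = B-score of the integrated calcium signal more than 4 SD below the library mean, with starting fluorescence not abnormally high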;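 note: negative B-score means reduced calcium response which marks RGS4 activation or potentiation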
#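 test system = HEK293 cells with stable M3R and inducible RGS4 | schedule = recording 10 s baseline at 1 Hz, 100 s post-agonist | technique = Fluo4-AM (2 µM) calcium-flux fluorescence, kinetic read | measure = Agonist-evoked peak-minus-minimum fluorescence over baseline, integrated ratio, B score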
# MrgX1 allo act: human MrgX1 positive allosteric modulation, primary screen | Q96LB2 | MrgX1-HEK293, Fluo-4 calcium flux, FDSS; active compounds read high | B-score at 10 µM | 310,000 compounds, 0.63% hits | AID 588675;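 active = plate-corrected calcium response at least 3 library SD above typical, normal starting fluorescence, not activating the receptor alone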;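 note: compound read alongside a low EC10 to EC30 dose of BAM8-22 agonist; peak minus trough fluorescence over baseline measured at the second addition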
# MrgX1 antag: antagonists of human MrgX1 receptor. Q96LB2. MRGX1-HEK293 calcium flux, Fluo-4, BAM8-22 antagonism; active compounds read low. B-score at 10 µM. 310,000 compounds, 1.3% hits;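 active = calcium-response B-score plate-corrected more than 3 library SD below zero, starting fluorescence within 5 deviations, no agonist response on first addition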;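 note: peak minus trough fluorescence over baseline after final BAM8-22 challenge near maximal dose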
# * hit, by the source's call; i = inactive; . = no result given.
SMILES,RGS4 block,MrgX1 ag,RGS4 pot,MrgX1 allo act,MrgX1 antag
Cc1ccc(S(=O)(=O)Nc2ccc(-n3c(C)nc4ccccc4c3=O)cc2)cc1,i,i,i,i,i
Cc1ccc(S(=O)(=O)N2[C@@H](c3ccccc3)C(C(=O)O)=CC[C@H]2c2cccc(Cl)c2)cc1,.,i,.,7.39*,i
COc1ccccc1NC(=O)c1csc2c1CCCC2,i,i,i,i,i
O=C(NCCO)c1ccc2nc(-c3ccco3)c(-c3ccco3)nc2c1,i,i,i,i,i
O=C(c1cccs1)N1CCN(C23CC4CC(CC(C4)C2)C3)CC1,i,i,-7.29*,i,i
Cc1ccccc1Nc1nc(-c2cccnc2)nc2ccccc12,i,42.3*,-7.2*,i,i
CSc1ccc(/C=C2\C(=N)N3N=C(CC(=O)N4CCOCC4)SC3=NC2=O)cc1,i,i,i,11.1*,i
N=c1c(-c2nc3ccccc3[nH]2)cc(C(=O)c2cccs2)nn1-c1ccccc1,i,i,-8.56*,i,i
CC(C)n1nc(C(=O)Nc2nnc(SCc3c(Cl)cccc3Cl)s2)c2ccccc2c1=O,i,i,i,i,-6.24*
Cc1cc(CNC(=O)Cn2nc(C)c([N+](=O)[O-])c2C)c2ccccc2n1,i,i,i,9.36*,i
O=C1C(=O)N(CCCc2ccccc2)c2ccccc21,i,38.4*,i,i,i
C/C(=N/NC(=O)CSc1nc2ccccc2n1C)c1ccc(O)cc1,i,i,i,i,-4.92*
CCCCCOc1ccc(N2C(=O)CC(N(O)c3ccccc3)C2=O)cc1 (stereo not given),i,i,i,i,i
COc1ccc(/C=C/C(=O)Nc2cccc(F)c2)cc1S(=O)(=O)N1CCOCC1,i,i,i,i,i
CCOC(=O)c1c(CSc2ccc(CC)cc2)oc2ccc(O)c(CN(C)C)c12,i,i,i,i,-5.91*
COc1ccc(-c2cc(C(F)(F)F)c3c(N)c(C(=O)NCCSC)sc3n2)cc1,i,i,i,i,i
COc1ccc(CNC(=O)COc2ccc(S(=O)(=O)N3CCCCC3)cc2Cl)cc1,i,i,-7.06*,i,i
O=C(NCCCN1CCOCC1)c1cc(-c2cccc(Br)c2)nc2ccccc12,i,i,i,i,i
Cc1cccc(NC(=O)CCN2CCC(C)CC2)c1,i,i,i,i,i
COc1ccc(/C=C2\SC(=S)N(NS(=O)(=O)c3ccccc3)C2=O)c(OC)c1,i,i,-7.46*,i,-8.67*
CC(=O)NC(CC(=O)O)c1ccccc1 (stereo not given),i,i,i,i,i
Cn1c(=O)c(=O)n(C)c2cc(S(=O)(=O)N3CCC(Cc4ccccc4)CC3)ccc21,i,i,i,i,i
O=C(Nc1nnc(-c2cccs2)o1)c1cc(-c2ccccc2)nc2ccccc12,i,i,i,i,i
O=C(NCc1cccs1)C1CCCN(C(=O)Nc2ccccc2)C1 (stereo not given),i,i,i,i,i
COc1cc(Cl)c(CN2CCCC(CO)(Cc3ccccc3F)C2)cc1OC (stereo not given),i,i,i,i,i
Cc1cc(C)n(CC(=O)N/N=C/c2ccc([N+](=O)[O-])s2)n1,i,i,i,i,i
CCc1ccc(C(=O)NNC(=O)CCc2nc3ccccc3c(=O)[nH]2)cc1,i,i,i,i,i
CCCC1(C)Nc2ccccc2-c2nc3ccccc3n21 (stereo not given),i,i,i,i,i
Cc1ccc(S(=O)(=O)NNC(=O)c2cccc(O)c2)cc1,i,i,i,i,-6.53*
COc1cccc(-c2nn(-c3ccccc3)cc2/C=C(/NC(=O)c2ccccc2)C(=O)O)c1,i,i,i,i,i

# Assay outcomes from PubChem.
